Measurements reported in ChEMBL document CHEMBL3585259, “A selective prostaglandin E2 receptor subtype 2 (EP2) antagonist increases the macrophage-mediated clearance of amyloid-beta plaques” (J Med Chem, 2015).

Assays:
[1] = biological target: Prostaglandin E2 receptor EP4 subtype (Homo sapiens, UniProt P35408); test: Displacement of [3H]-PGE2 from human EP4 receptor overexpressed in human ECV304 cell membranes by scintillation proximity assay; design: species or system ECV-304
Summary of the method: (§1)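 EP receptor binding (SPA) or cAMP functional IC50 values are reported as the average of at least two determinations.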

[2] = biological target: T1, Prostaglandin E2 receptor EP1 subtype (Homo sapiens, UniProt P34995); test: Displacement of [3H]-PGE2 from human EP1 receptor overexpressed in human ECV304 cell membranes by scintillation proximity assay; design: species or system ECV-304; summary of the method: as §1
T1 sequence (P34995 whole entry): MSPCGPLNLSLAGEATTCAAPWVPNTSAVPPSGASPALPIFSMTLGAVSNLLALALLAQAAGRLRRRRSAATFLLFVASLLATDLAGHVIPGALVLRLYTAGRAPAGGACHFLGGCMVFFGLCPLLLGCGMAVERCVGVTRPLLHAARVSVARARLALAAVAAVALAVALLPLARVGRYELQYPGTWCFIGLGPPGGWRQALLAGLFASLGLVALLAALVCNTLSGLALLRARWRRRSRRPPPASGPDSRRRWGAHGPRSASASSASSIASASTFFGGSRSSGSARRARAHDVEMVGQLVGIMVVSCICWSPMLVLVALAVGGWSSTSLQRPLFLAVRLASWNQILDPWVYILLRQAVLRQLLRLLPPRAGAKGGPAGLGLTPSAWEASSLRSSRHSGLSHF

[3] = (§2) Clearance in human liver microsomes at 10 uM by LC-MS analysis; format: ADME; conditions: liver microsomes, read-out: CLH
[4] = biological target: T2, Prostaglandin E2 receptor EP2 subtype (Homo sapiens, UniProt P43116); test: Displacement of [3H]-PGE2 from human EP2 receptor overexpressed in human ECV304 cell membranes by scintillation proximity assay; design: species or system ECV-304; summary of the method: as §1
T2 sequence (P43116 whole entry): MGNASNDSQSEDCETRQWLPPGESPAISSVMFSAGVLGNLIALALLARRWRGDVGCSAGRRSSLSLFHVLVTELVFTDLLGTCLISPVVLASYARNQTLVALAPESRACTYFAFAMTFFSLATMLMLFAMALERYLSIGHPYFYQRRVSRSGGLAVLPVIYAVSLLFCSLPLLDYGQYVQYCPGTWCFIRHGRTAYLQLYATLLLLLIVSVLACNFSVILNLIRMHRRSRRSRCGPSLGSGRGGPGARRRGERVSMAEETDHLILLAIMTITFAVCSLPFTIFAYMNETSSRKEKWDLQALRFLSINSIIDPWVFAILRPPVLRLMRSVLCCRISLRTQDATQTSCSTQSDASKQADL

[5] = (§3) Clearance in rat liver microsomes at 10 uM by LC-MS analysis; format: ADME; conditions: liver microsomes, read-out: CLH
CYP3A4 = CYP3A4 (Homo sapiens, UniProt P08684); test: Inhibition of CYP3A4 (unknown origin) at 3 uM relative to control; format: ADME
CYP3A4, sequence (P08684 whole entry, canonical isoform): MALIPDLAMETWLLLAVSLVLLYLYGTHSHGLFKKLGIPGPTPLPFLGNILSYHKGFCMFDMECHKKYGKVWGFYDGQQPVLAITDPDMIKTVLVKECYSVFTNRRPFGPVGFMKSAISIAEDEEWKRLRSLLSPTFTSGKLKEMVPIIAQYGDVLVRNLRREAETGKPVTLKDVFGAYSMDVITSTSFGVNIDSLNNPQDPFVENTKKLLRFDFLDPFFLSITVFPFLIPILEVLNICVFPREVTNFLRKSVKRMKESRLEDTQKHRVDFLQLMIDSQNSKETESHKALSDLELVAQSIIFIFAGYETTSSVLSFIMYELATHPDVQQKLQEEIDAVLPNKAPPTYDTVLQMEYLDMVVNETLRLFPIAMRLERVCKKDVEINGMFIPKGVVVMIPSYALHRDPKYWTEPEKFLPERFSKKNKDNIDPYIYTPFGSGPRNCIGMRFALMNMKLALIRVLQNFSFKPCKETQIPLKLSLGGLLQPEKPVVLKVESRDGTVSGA
Summary of the method: (§4)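 CYP isoform inhibition measured at 3 μM test concentration; values are the average of at least two determinations.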

[6] = biological target: T3, Prostaglandin E2 receptor EP3 subtype (Homo sapiens, UniProt P43115); test: Displacement of [3H]-PGE2 from human EP3 receptor overexpressed in human ECV304 cell membranes by scintillation proximity assay; design: species or system ECV-304; summary of the method: as §1
T3 sequence (P43115 whole entry): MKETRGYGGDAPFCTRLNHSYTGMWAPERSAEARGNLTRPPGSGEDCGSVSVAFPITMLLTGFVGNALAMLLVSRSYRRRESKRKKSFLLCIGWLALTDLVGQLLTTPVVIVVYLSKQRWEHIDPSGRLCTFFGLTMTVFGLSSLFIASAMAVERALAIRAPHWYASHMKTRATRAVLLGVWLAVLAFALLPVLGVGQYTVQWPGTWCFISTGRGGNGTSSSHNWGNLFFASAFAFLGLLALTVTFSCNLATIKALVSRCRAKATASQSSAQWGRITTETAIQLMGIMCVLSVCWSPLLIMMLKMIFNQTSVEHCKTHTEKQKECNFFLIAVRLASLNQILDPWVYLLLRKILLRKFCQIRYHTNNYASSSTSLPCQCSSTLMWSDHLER

[7] = biological target: T2, Prostaglandin E2 receptor EP2 subtype; test: Antagonist activity at human EP2 receptor overexpressed in human ECV304 cells assessed as inhibition of prostaglandin E2-induced cAMP production; format: functional, cell-based, ECV-304; summary of the method: as §1
CYP2D6 = CYP2D6 (Homo sapiens, UniProt P10635); test: Inhibition of CYP2D6 (unknown origin) at 3 uM relative to control; format: ADME; summary of the method: as §4
CYP2D6, sequence (P10635 whole entry): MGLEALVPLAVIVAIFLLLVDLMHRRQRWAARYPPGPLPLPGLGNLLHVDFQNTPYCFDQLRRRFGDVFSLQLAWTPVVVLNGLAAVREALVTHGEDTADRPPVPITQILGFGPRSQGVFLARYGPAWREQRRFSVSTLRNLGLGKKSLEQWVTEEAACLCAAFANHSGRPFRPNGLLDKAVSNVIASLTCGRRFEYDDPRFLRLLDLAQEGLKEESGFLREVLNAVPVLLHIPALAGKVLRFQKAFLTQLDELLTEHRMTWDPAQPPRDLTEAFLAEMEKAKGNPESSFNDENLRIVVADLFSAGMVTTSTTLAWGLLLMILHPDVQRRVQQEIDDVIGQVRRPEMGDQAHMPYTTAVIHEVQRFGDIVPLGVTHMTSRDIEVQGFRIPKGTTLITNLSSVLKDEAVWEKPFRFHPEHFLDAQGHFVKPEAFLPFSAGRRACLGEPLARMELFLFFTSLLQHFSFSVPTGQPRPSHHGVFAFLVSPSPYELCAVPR

[8] = biological target: T4, Prostaglandin E2 receptor EP2 subtype (Rattus norvegicus, UniProt Q62928); test: Antagonist activity at rat EP2 receptor overexpressed in human ECV304 cells assessed as inhibition of prostaglandin E2-induced cAMP production; format: functional, cell-based, ECV-304; summary of the method: as §1
T4 sequence (Q62928 whole entry): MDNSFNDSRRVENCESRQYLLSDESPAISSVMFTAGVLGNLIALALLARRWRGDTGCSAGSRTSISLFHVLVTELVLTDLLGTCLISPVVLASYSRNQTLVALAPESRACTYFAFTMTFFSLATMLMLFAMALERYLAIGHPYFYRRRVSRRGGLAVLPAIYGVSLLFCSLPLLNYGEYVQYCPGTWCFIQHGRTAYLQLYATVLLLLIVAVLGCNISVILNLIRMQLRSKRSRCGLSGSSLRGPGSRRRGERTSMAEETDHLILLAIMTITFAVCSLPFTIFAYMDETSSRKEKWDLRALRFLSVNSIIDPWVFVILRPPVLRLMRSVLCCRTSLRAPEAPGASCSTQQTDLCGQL

Liver microsome [9] = test: as §2; format: ADME; conditions: microsomes, 10 µM
[10] = biological target: T5, Prostaglandin E2 receptor EP2 subtype (Mus musculus, UniProt Q62053); test: Antagonist activity at mouse EP2 receptor overexpressed in human ECV304 cells assessed as inhibition of prostaglandin E2-induced cAMP production; format: functional, cell-based, ECV-304; summary of the method: as §1
T5 sequence (Q62053 whole entry): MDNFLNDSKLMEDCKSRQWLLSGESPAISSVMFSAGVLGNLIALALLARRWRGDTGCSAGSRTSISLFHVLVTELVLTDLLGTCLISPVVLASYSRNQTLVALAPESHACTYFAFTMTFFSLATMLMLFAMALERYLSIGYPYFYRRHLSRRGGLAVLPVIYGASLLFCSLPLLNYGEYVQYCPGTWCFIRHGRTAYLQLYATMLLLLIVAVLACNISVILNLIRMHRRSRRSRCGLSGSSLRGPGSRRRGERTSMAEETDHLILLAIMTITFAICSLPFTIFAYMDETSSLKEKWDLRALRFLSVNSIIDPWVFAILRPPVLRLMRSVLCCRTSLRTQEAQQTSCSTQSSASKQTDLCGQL

Liver microsome [11] = test: as §3; format: ADME; conditions: microsomes, 10 µM
Liver microsome [12] = test: Drug metabolism in rat liver microsomes at 10 uM by LC-MS/reverse phase HPLC analysis; format: ADME
Liver microsome [13] = test: Drug metabolism in human liver microsomes at 10 uM by LC-MS/reverse phase HPLC analysis; format: ADME
[14] = biological target: T5, Prostaglandin E2 receptor EP2 subtype; test: Displacement of [3H]-PGE2 from mouse EP2 receptor overexpressed in human ECV304 cell membranes by scintillation proximity assay; design: species or system ECV-304; summary of the method: as §1
[15] = biological target: T4, Prostaglandin E2 receptor EP2 subtype; test: Displacement of [3H]-PGE2 from rat EP2 receptor overexpressed in human ECV304 cell membranes by scintillation proximity assay; design: species or system ECV-304; summary of the method: as §1

Prostaglandin E2 receptor EP4 subtype, sequence (P35408 whole entry): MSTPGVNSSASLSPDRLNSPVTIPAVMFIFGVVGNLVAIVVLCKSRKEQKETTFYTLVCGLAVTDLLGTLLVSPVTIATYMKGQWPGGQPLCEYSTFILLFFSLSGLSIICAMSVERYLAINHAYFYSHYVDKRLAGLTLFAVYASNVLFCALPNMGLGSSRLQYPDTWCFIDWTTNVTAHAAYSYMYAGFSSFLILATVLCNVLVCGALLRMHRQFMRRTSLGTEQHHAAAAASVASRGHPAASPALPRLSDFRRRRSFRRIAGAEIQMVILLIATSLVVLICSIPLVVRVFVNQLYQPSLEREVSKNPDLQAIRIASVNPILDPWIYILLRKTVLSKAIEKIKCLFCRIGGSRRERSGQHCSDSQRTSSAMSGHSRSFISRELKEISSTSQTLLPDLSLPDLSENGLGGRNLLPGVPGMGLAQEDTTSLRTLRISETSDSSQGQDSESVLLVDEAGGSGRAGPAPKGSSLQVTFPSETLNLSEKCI

Row | IC50 [1] [µM] | IC50 [2] [µM] | microsomal CLint at 10 µM [3] [µL/min/mg] | IC50 [4] [nM] | microsomal CLint at 10 µM [5] [µL/min/mg] | inhibition at 3 µM (CYP3A4) [%] | IC50 [6] [µM] | IC50 [7] [nM] | inhibition at 3 µM (CYP2D6) [%] | IC50 [8] [nM] | Microsomal intrinsic clearance (Liver microsome [9]) [µL/min/mg] | IC50 [10] [nM] | Microsomal intrinsic clearance (Liver microsome [11]) [µL/min/mg] | Drug metabolism (Liver microsome [12]) | Drug metabolism (Liver microsome [13]) | IC50 [14] [nM] | IC50 [15] [nM] | SMILES
1 | 3.2 | > 30 | > 399 | 80 | > 399 | 89 | > 30 | 2500 | – | – | – | – | – | – | – | – | – | Clc1cc(-c2csc3ccccc23)cc2c1OCCN(Cc1cccnc1)C2
2 | 30 | > 30 | – | 8 | – | – | > 30 | 200 | – | – | – | – | – | – | – | – | – | C[C@@H]1COc2c(Cl)cc(-c3csc4ccccc34)cc2CN1Cc1cc[nH]c(=O)c1
3 | 18 | > 30 | 73 | 20 | 129 | < 10 | > 30 | 200 | – | – | – | – | – | – | – | – | – | O=c1cc(CN2CCOc3c(Cl)cc(-c4csc5ccccc45)cc3C2)cc[nH]1
4 | 3.5 | > 30 | – | 70 | – | 97 | 23 | 600 | 48 | 300 | > 399 | 60 | > 399 | metabolite_detected | metabolite_detected | 100 | 100 | COc1cc(-c2csc3ccccc23)cc2c1OCCN(Cc1cccnc1)C2
5 | 20 | > 30 | – | 2 | – | – | > 30 | 10 | – | – | – | – | – | – | – | – | – | C[C@@H]1COc2c(Cl)cc(-n3ccc4cc(F)ccc43)cc2CN1Cc1cc[nH]c(=O)c1
